Tests used:
[1] = biological target: T1, Retinoic acid receptor gamma (Homo sapiens) (UniProt P13631); assay: Antagonist activity at RARgamma-LBD (unknown origin) expressed in HEK-293 cells assessed as inhibition of ATRA induced Gal4/luciferase gene expression after 24 hrs relative to ATRA; type: cell-based; conditions: HEK293
T1 sequence (whole entry): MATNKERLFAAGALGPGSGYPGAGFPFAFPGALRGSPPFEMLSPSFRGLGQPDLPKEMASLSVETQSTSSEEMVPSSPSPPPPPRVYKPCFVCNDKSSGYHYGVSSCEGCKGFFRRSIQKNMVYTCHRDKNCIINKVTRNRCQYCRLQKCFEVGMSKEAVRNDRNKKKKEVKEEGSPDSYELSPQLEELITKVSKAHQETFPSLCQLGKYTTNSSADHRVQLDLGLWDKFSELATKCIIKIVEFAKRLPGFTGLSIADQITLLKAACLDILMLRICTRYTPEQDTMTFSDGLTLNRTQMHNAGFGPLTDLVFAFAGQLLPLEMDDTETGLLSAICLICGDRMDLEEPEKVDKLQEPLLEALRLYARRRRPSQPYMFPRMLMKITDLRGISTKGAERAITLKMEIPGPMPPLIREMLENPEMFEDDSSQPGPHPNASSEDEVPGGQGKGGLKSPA

[2] = biological target: T2, Retinoic acid receptor alpha/Retinoid X receptor alpha (Homo sapiens, UniProt P10276); assay: Displacement of [3H]-TTNPB from RARalpha/RXRalpha (unknown origin) expressed in baculovirus expression system by scintillation proximity assay
T2 sequence (P10276 whole entry): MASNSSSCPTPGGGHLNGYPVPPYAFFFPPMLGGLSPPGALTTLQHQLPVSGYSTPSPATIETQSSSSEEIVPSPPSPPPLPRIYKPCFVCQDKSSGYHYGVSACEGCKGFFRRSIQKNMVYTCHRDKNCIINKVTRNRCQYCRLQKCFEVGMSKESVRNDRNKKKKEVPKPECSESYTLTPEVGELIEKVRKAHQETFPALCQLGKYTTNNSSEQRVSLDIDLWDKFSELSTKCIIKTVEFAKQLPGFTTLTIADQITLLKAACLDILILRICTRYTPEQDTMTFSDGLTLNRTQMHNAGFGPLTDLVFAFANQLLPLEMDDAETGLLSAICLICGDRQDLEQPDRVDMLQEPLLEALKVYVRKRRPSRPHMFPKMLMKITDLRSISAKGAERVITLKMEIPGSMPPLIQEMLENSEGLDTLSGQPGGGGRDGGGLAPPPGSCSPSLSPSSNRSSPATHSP
T2 sequence (P19793 whole entry): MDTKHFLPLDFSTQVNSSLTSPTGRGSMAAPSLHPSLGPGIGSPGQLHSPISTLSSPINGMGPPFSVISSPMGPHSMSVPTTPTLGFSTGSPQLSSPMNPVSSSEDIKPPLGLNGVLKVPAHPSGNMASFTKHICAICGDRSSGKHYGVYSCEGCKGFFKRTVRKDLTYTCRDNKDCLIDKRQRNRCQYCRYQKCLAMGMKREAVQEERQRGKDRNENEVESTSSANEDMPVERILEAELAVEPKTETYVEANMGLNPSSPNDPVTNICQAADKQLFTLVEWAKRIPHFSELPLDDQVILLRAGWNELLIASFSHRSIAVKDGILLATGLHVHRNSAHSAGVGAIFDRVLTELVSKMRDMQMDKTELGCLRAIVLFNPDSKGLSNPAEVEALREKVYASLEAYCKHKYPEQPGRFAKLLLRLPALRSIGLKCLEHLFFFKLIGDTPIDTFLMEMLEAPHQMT

[3] = biological target: T3, Retinoic acid receptor RXR-alpha/gamma (Homo sapiens, UniProt P13631+P19793); assay: Displacement of [3H]-TTNPB from RARgamma/RXRalpha (unknown origin) expressed in baculovirus expression system by scintillation proximity assay
T3 sequence (P13631 whole entry): T1 sequence (whole entry)
T3 sequence (P19793 whole entry): T2 sequence (P19793 whole entry)

[4] = biological target: T4, Retinoic acid receptor RXR-alpha/Retinoic acid receptor beta (Homo sapiens, UniProt P10826); assay: Displacement of [3H]-TTNPB from RARbeta/RXRalpha (unknown origin) expressed in baculovirus expression system by scintillation proximity assay
T4 sequence (P10826 whole entry): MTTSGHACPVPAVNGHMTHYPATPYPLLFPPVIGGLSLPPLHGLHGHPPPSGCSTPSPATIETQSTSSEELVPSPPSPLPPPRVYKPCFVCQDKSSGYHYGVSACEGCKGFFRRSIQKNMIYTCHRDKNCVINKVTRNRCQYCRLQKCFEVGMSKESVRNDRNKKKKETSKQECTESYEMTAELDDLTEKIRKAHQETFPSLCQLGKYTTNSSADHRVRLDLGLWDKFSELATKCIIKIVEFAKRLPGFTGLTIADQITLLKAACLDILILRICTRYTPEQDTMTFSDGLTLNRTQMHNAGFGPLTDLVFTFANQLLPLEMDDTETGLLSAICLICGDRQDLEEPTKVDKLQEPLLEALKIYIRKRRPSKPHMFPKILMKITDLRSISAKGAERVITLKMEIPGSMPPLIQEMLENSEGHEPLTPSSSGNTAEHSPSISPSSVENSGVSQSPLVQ
T4 sequence (P19793 whole entry): T2 sequence (P19793 whole entry)

Homo sapiens = species on record: Homo sapiens; assay: Selectivity index, ratio of Ki for RARbeta/RXRalpha (unknown origin) to Ki for RARgamma/RXRalpha (unknown origin) expressed in baculovirus expression system
[5] = biological target: T1, Retinoic acid receptor gamma (Homo sapiens); assay: Antagonist activity at RARgamma-LBD (unknown origin) expressed in HEK-293 cells assessed as inhibition of ATRA induced Gal4/luciferase gene expression after 24 hrs; type: cell-based; conditions: HEK293
[6] = Selectivity index, ratio of Ki for RARalpha/RXRalpha (unknown origin) to Ki for RARgamma/RXRalpha (unknown origin) expressed in baculovirus expression system; design: species or system Homo sapiens
Rattus norvegicus [7] = assay: Toxicity in rat assessed as testicular degeneration at 10 mg/kg, po administered for 14 days; type: organism-based; conditions: in vivo, 336 h
[8] = AUC in rat at 0.72 mg/kg, po administered for 14 days; type: ADME, organism-based; conditions: in vivo
Rattus norvegicus [9] = assay: Analgesic activity in MIA-induced osteoarthritis-like joint pain rat model assessed as reduction in differential weight bearing between contralateral and ipsilateral limbs administered on day 9 post MIA challenge as single oral dose; type: functional; conditions: 216 h
How it was run: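 Rats received a single intraarticular injection of mono-iodoacetate into one hind limb joint. Joint pain read as differential weight bearing between contralateral and ipsilateral limbs. Compound given as a single oral dose on the day of testing. ED50 derived from the dose-response.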

[10] = AUC in rat at 30 mg/kg, po administered for 14 days; type: ADME, organism-based; conditions: in vivo
[11] = AUC in rat at 10 mg/kg, po administered for 14 days; type: ADME, organism-based; conditions: in vivo
[12] = biological target: T5, Retinoic acid receptor beta (Homo sapiens) (UniProt P10826); assay: Antagonist activity at RARbeta-LBD (unknown origin) expressed in HEK-293 cells assessed as inhibition of ATRA induced Gal4/luciferase gene expression after 24 hrs; type: cell-based; conditions: HEK293
T5 sequence (whole entry): T4 sequence (P10826 whole entry)

[13] = Oral bioavailability in rat at 10 mg/kg measured up to 14 days; type: ADME, organism-based; conditions: in vivo
[14] = Solubility of the compound in simulated intestinal fluid; type: ADME
[15] = biological target: T6, Retinoic acid receptor alpha (Homo sapiens, UniProt P10276); assay: Antagonist activity at RARalpha-LBD (unknown origin) expressed in HEK-293 cells assessed as inhibition of ATRA induced Gal4/luciferase gene expression after 24 hrs; type: cell-based, HEK293
T6 sequence (P10276 whole entry): T2 sequence (P10276 whole entry)

Rattus norvegicus [16] = assay: Toxicity in rat assessed as testicular degeneration at 30 mg/kg, po administered for 14 days; type: organism-based; conditions: in vivo, 336 h

Row | SMILES | Imax [1] [%] | Ki [2] [nM] | Ki [3] [nM] | Ki [4] [nM] | Ratio Ki (Homo sapiens) | Kb [5] [nM] | Ratio Ki [6] | Activity (Rattus norvegicus [7]) | AUC at 336 h [8] [ng·h/mL] | ED50 (Rattus norvegicus [9]) [mg/kg] | AUC at 336 h [10] [ng·h/mL] | AUC at 336 h [11] [ng·h/mL] | Kb [12] [nM] | bioavailability [13] [%] | solubility ([14]; simulated intestinal fluid, read-out: solubility) [µg/mL] | Kb [15] [nM] | Activity (Rattus norvegicus [16]) | solubility ([14]; simulated gi fluid) [µg/mL]
1 | CN(C)S(=O)(=O)c1ccc(-n2nc(-c3ccc(C(=O)O)cc3)cc2-c2cc(C(C)(C)C)cc(C(C)(C)C)c2)cc1 | > 100 | > 1700 | 4.1 | > 2980 | > 725 | 11.1 | >414 |  |  |  |  |  |  |  |  |  |  | 
2 | CC(C)c1cc(-c2cc(-c3ccc(C(=O)O)cc3)nn2-c2ccc(S(C)(=O)=O)cc2)cc(C(C)(C)C)c1 |  | 87 | 1.6 | 131 |  |  | 54 |  |  |  |  |  |  |  |  |  |  | 
3 | CC(C)(C)c1cc(-c2cc(-c3ccc(C(=O)O)cc3)nn2-c2ccc(C(N)=O)cc2)cc(C(C)(C)C)c1 | 79 | > 1700 | 1.4 | > 2980 | > 2210 | 14.7 | >1259 |  |  |  |  |  |  |  |  |  |  | 
4 | CC1(C)CC=C(c2ccccc2)c2cc(/C=C/c3ccc(C(=O)O)cc3)ccc21 | > 100 | 7.7 | 17.3 |  |  | 18.5 |  |  |  |  |  |  |  |  |  |  |  | 
5 | CN1CCN(C(=O)c2ccc(-n3nc(-c4ccc(C(=O)O)cc4)cc3-c3cc(C(C)(C)C)cc(C(C)(C)C)c3)cc2)CC1 | > 100 | > 1700 | 1.1 | > 2980 | > 2730 | 7.1 | >1560 | Non-toxic | 154 | 0.724 | 36800 | 9100 | 1510 | 26 | > 1000 | > 4440 | Toxic | 
6 | Cc1cc(-c2cc(-c3ccc(C(=O)O)cc3)nn2-c2ccc(S(C)(=O)=O)cc2)cc(C(C)(C)C)c1 |  | 6.2 | 1.1 | 10 |  |  | 5.6 |  |  |  |  |  |  |  |  |  |  | 
7 | CC(C)(C)c1cc(-c2cc(-c3ccc(C(=O)O)cc3)nn2-c2ccc(C(=O)N3CCOCC3)cc2)cc(C(C)(C)C)c1 | > 100 | > 1700 | 2.3 | > 2980 | > 1320 | 7.2 | >752 |  |  |  |  |  |  |  |  |  |  | 
8 | CC(C)(C)c1cccc(-c2cc(-c3ccc(C(=O)O)cc3)nn2-c2ccc(S(C)(=O)=O)cc2)c1 |  | 1.8 | 1.1 | 4.3 |  |  | 1.6 |  |  |  |  |  |  |  |  |  |  | 
9 | CC(C)(C)c1cc(-c2cc(-c3ccc(C(=O)O)cc3)nn2-c2ccc(S(C)(=O)=O)cc2)cc(C(C)(C)C)c1 | > 100 | 461 | 4.4 | 995 | 228 | 13.5 | 106 |  |  |  |  |  |  |  |  |  |  | < 0.1
10 | CC1(C)CCC(C)(C)c2cc(-c3cc(-c4ccc(C(=O)O)cc4)nn3-c3ccc(S(C)(=O)=O)cc3)ccc21 | > 100 | 2.8 | 0.27 | 5.2 | 10 | 2.2 | 10 |  |  |  |  |  |  |  |  |  |  | 
11 | CN(C)C(=O)c1ccc(-n2nc(-c3ccc(C(=O)O)cc3)cc2-c2cc(C(C)(C)C)cc(C(C)(C)C)c2)cc1 | > 100 | > 1700 | 2.2 | > 2980 | > 1340 | 21.3 | >766 |  |  |  |  |  |  |  |  |  |  | 
